Measured values from ChEMBL document CHEMBL1157912, “Impact of nature and length of linker incorporated in agonists on toll-like receptor 9-mediated immune responses” (J Med Chem, 2010).

Legend:
[1] = target: T1, Toll-like receptor 9 (Homo sapiens) (UniProt Q9NR96); test: Induction of TLR9-mediated immune stimulation in human PBMC assessed as MCP1 production at 10 ug/ml after 24 hrs by luminex multiplex assay (RVb = 0.08 +/- 0.02 ng/ml)
T1 sequence (whole entry): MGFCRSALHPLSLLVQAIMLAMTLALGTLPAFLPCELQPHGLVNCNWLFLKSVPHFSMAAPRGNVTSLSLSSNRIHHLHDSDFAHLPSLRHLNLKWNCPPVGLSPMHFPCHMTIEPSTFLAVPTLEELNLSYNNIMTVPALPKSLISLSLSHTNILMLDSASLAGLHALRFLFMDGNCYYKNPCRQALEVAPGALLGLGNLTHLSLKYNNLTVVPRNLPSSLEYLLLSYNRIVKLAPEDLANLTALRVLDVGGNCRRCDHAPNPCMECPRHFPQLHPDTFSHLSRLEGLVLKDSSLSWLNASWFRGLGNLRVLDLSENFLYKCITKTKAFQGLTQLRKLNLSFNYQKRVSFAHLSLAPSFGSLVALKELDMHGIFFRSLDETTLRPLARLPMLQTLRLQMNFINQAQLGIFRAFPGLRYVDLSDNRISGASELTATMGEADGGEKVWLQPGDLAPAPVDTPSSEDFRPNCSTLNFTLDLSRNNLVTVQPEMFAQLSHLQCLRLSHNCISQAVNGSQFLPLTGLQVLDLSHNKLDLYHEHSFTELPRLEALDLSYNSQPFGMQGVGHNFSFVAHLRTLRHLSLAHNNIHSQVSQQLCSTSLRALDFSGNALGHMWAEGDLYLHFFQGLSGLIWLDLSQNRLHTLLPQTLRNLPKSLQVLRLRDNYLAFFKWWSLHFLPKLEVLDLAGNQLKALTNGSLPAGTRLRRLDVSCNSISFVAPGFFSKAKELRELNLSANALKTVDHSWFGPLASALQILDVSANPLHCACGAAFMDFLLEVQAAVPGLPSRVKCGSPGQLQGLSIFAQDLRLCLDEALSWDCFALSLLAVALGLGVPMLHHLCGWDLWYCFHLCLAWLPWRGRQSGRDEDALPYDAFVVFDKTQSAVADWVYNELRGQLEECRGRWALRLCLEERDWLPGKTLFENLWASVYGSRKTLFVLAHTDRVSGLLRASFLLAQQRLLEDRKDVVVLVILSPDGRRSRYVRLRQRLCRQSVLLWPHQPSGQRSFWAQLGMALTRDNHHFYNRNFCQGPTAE

[2] = target: T2, Toll-like receptor 9 (Mus musculus) (UniProt Q9EQU3); test: Induction of TLR9-mediated IL6 production in C57BL/6 mouse spleen cells after 24 hrs by ELISA; format: cell-based
T2 sequence (whole entry): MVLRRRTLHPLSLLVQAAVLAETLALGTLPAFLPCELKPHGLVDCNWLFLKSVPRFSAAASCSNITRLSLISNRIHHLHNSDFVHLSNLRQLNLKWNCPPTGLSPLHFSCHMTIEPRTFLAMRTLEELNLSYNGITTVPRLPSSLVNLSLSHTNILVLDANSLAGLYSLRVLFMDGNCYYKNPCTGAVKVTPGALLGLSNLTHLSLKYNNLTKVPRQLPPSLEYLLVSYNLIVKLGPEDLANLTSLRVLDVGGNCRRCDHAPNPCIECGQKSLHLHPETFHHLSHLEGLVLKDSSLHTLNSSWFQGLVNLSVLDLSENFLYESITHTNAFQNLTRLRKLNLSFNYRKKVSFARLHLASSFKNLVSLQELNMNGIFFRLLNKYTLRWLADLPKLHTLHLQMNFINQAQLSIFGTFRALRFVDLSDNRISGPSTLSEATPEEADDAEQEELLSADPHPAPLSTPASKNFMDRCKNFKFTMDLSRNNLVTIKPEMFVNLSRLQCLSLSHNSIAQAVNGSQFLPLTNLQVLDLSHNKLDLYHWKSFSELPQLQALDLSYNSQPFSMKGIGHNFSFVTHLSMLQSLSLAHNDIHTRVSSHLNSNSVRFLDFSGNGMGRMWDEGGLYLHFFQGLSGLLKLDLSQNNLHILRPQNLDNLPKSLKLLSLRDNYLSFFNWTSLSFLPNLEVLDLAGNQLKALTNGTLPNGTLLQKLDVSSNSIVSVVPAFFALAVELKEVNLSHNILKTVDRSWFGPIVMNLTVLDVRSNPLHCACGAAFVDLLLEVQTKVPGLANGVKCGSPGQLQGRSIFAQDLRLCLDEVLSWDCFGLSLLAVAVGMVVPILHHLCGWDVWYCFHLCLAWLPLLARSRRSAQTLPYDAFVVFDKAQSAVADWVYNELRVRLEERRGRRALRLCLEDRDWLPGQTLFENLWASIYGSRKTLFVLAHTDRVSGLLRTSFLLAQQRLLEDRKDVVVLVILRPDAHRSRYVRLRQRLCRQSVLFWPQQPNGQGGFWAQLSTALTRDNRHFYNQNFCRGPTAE
Summary of the method: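 C57BL/6 mouse spleen cells were cultured with agonists at 0.1, 0.3, 1, 3 and 10 μg/mL for 24 h. Secreted IL-12 and IL-6 in the supernatants were measured by ELISA. Values are averages of triplicate wells from one representative of at least two independent experiments.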

[3] = target: T1, Toll-like receptor 9 (Homo sapiens); test: Induction of TLR9-mediated immune stimulation in human PBMC assessed as MIP1beta production at 2 ug/ml after 24 hrs by luminex multiplex assay (RVb = 0.03 +/- 0.02 ng/ml)
[4] = target: T1, Toll-like receptor 9 (Homo sapiens); test: Induction of TLR9-mediated immune stimulation in human PBMC assessed as MIP1alpha production at 10 ug/ml after 24 hrs by luminex multiplex assay (RVb = 0.01 ng/ml)
[5] = target: T1, Toll-like receptor 9 (Homo sapiens); test: Induction of TLR9-mediated immune stimulation in human PBMC assessed as IL1Ralpha production at 2 ug/ml after 24 hrs by luminex multiplex assay (RVb = 0.12 +/- 0.03 ng/ml)
[6] = target: T1, Toll-like receptor 9 (Homo sapiens); test: Induction of TLR9-mediated immune stimulation in human PBMC assessed as MCP1 production at 2 ug/ml after 24 hrs by luminex multiplex assay (RVb = 0.08 +/- 0.02 ng/ml)
[7] = target: T1, Toll-like receptor 9 (Homo sapiens); test: Induction of TLR9-mediated immune stimulation in human PBMC assessed as IP10 production at 10 ug/ml after 24 hrs by luminex multiplex assay (RVb = 0.00 ng/ml)
[8] = target: T1, Toll-like receptor 9 (Homo sapiens); test: Induction of TLR9-mediated immune stimulation in human PBMC assessed as IL1Ralpha production at 10 ug/ml after 24 hrs by luminex multiplex assay (RVb = 0.12 +/- 0.03 ng/ml)
[9] = target: T1, Toll-like receptor 9 (Homo sapiens); test: Induction of TLR9-mediated immune stimulation in human PBMC assessed as IP10 production at 2 ug/ml after 24 hrs by luminex multiplex assay (RVb = 0.00 ng/ml)
[10] = target: T1, Toll-like receptor 9 (Homo sapiens); test: Induction of TLR9-mediated immune stimulation in human PBMC assessed as IL12 production at 10 ug/ml after 24 hrs by luminex multiplex assay (RVb = 0.00 ng/ml)
[11] = target: T1, Toll-like receptor 9 (Homo sapiens); test: Induction of TLR9-mediated immune stimulation in human PBMC assessed as IL6 production at 10 ug/ml after 24 hrs by luminex multiplex assay (RVb = 0.01 ng/ml)

Row | Activity [1] | Activity [2] | Activity [3] | Activity [4] | Activity [5] | Activity [6] | Activity [7] | Activity [8] | Activity [9] | Activity [10] | Activity [11] | Compound
1 | 8.45 ng/mL | Dose-dependent effect | 0.13 ng/mL | 0.67 ng/mL | 13.6 ng/mL | 0.29 ng/mL | 0.03 ng/mL | 97.2 ng/mL | 0.03 ng/mL | 0.2 ng/mL | 0.67 ng/mL | Cc1cn([C@H]2C[C@H](O[C@H]3C[C@@H](O)C[C@@H](OP(=O)(S)O[C@H]4C[C@H](n5cc(C)c(=O)[nH]c5=O)O[C@@H]4COP(=O)(S)O[C@H]4[C@@H](O)[C@H](n5ccc(N)nc5=O)O[C@@H]4COP(=O)(S)O[C@H]4C[C@H](n5cc(C)c(=O)[nH]c5=O)O[C@@H]4COP(=O)(S)O[C@H]4C[C@H](n5cc(C)c(=O)[nH]c5=O)O[C@@H]4COP(=O)(S)O[C@H]4C[C@H](n5ccc6c(=O)[nH]c(N)nc65)O[C@@H]4COP(=O)(S)O[C@H]4[C@@H](O)[C@H](n5ccc(N)nc5=O)O[C@@H]4COP(=O)(S)O[C@H]4C[C@H](n5cc(C)c(=O)[nH]c5=O)O[C@@H]4COP(=O)(S)O[C@H]4[C@@H](O)[C@H](n5cnc6c(=O)[nH]c(N)nc65)O[C@@H]4COP(=O)(S)O[C@H]4C[C@H](n5cc(C)c(=O)[nH]c5=O)O[C@@H]4COP(=O)(S)O[C@H]4[C@@H](O)[C@H](n5ccc(N)nc5=O)O[C@@H]4COP(=O)(S)O[C@H]4C[C@H](n5cc(C)c(=O)[nH]c5=O)O[C@@H]4CO)C3)[C@@H](COP(=O)(S)O[C@H]3[C@@H](O)[C@H](n4ccc(N)nc4=O)O[C@@H]3COP(=O)(S)O[C@H]3C[C@H](n4cc(C)c(=O)[nH]c4=O)O[C@@H]3COP(=O)(S)O[C@H]3C[C@H](n4cc(C)c(=O)[nH]c4=O)O[C@@H]3COP(=O)(S)O[C@H]3C[C@H](n4ccc5c(=O)[nH]c(N)nc54)O[C@@H]3COP(=O)(S)O[C@H]3[C@@H](O)[C@H](n4ccc(N)nc4=O)O[C@@H]3COP(=O)(S)O[C@H]3C[C@H](n4cc(C)c(=O)[nH]c4=O)O[C@@H]3COP(=O)(S)O[C@H]3[C@@H](O)[C@H](n4cnc5c(=O)[nH]c(N)nc54)O[C@@H]3COP(=O)(S)O[C@H]3C[C@H](n4cc(C)c(=O)[nH]c4=O)O[C@@H]3COP(=O)(S)O[C@H]3[C@@H](O)[C@H](n4ccc(N)nc4=O)O[C@@H]3COP(=O)(S)O[C@H]3C[C@H](n4cc(C)c(=O)[nH]c4=O)O[C@@H]3CO)O2)c(=O)[nH]c1=O (some centres not stated)
2 | 1.88 ng/mL | Dose-dependent effect | 0.11 ng/mL | 0.37 ng/mL | 13 ng/mL | 0.46 ng/mL | 0.01 ng/mL | 81.7 ng/mL | 0.03 ng/mL | 0.17 ng/mL | 0.5 ng/mL | Cc1cn([C@H]2C[C@H](OCC(O)COP(=O)(S)O[C@H]3C[C@H](n4cc(C)c(=O)[nH]c4=O)O[C@@H]3COP(=O)(S)O[C@H]3[C@@H](O)[C@H](n4ccc(N)nc4=O)O[C@@H]3COP(=O)(S)O[C@H]3C[C@H](n4cc(C)c(=O)[nH]c4=O)O[C@@H]3COP(=O)(S)O[C@H]3C[C@H](n4cc(C)c(=O)[nH]c4=O)O[C@@H]3COP(=O)(S)O[C@H]3C[C@H](n4ccc5c(=O)[nH]c(N)nc54)O[C@@H]3COP(=O)(S)O[C@H]3[C@@H](O)[C@H](n4ccc(N)nc4=O)O[C@@H]3COP(=O)(S)O[C@H]3C[C@H](n4cc(C)c(=O)[nH]c4=O)O[C@@H]3COP(=O)(S)O[C@H]3[C@@H](O)[C@H](n4cnc5c(=O)[nH]c(N)nc54)O[C@@H]3COP(=O)(S)O[C@H]3C[C@H](n4cc(C)c(=O)[nH]c4=O)O[C@@H]3COP(=O)(S)O[C@H]3[C@@H](O)[C@H](n4ccc(N)nc4=O)O[C@@H]3COP(=O)(S)O[C@H]3C[C@H](n4cc(C)c(=O)[nH]c4=O)O[C@@H]3CO)[C@@H](COP(=O)(S)O[C@H]3[C@@H](O)[C@H](n4ccc(N)nc4=O)O[C@@H]3COP(=O)(S)O[C@H]3C[C@H](n4cc(C)c(=O)[nH]c4=O)O[C@@H]3COP(=O)(S)O[C@H]3C[C@H](n4cc(C)c(=O)[nH]c4=O)O[C@@H]3COP(=O)(S)O[C@H]3C[C@H](n4ccc5c(=O)[nH]c(N)nc54)O[C@@H]3COP(=O)(S)O[C@H]3[C@@H](O)[C@H](n4ccc(N)nc4=O)O[C@@H]3COP(=O)(S)O[C@H]3C[C@H](n4cc(C)c(=O)[nH]c4=O)O[C@@H]3COP(=O)(S)O[C@H]3[C@@H](O)[C@H](n4cnc5c(=O)[nH]c(N)nc54)O[C@@H]3COP(=O)(S)O[C@H]3C[C@H](n4cc(C)c(=O)[nH]c4=O)O[C@@H]3COP(=O)(S)O[C@H]3[C@@H](O)[C@H](n4ccc(N)nc4=O)O[C@@H]3COP(=O)(S)O[C@H]3C[C@H](n4cc(C)c(=O)[nH]c4=O)O[C@@H]3CO)O2)c(=O)[nH]c1=O (some centres not stated)
